# Assay outcomes deposited in PubChem by several laboratories.
# Hits are enriched below; roughly 1.9% of the tested compounds scored in any of these assays.
# PG9 Ab binder – small molecules binding HIV-1 gp120 antibody PG9. TR-FRET gp120-PG9 antibody binding. inhibition, % at 6.7 µM. 360,000 tested, 0.43% active. AID 624416; in the data active = inhibition above about 8.5%
# NR2E3 ag-1 – NR2E3 (human) agonism; Q9Y5X4; GST-NR2E3/biotin-RetCOR TR-FRET, 1536-well; inhibition of corepressor binding, % at 4.78 µM; 320,000 tested, 0.12% active; AID 2300;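 active = percent inhibition above the cutoff of mean plus 3 SD of all tested compounds, set per screening campaign, cut at about 20% in these data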
# Target sequence (Q9Y5X4 whole entry, looked up): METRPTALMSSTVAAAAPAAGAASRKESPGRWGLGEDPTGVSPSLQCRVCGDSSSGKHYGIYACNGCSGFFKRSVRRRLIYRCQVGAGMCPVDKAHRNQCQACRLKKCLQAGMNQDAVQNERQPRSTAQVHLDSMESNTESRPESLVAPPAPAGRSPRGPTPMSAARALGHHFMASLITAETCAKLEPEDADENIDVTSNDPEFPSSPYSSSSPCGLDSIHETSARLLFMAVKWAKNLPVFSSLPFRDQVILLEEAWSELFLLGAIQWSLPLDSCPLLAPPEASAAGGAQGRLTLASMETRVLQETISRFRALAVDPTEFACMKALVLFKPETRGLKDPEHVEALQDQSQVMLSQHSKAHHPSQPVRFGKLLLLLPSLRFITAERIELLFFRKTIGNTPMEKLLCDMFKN
#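 System: GST-NR2E3 and biotin-RetCOR proteins; probe or stimulus: 7 nM biotin-RetCOR; doses: compound at 4.8 µM, single dose; schedule: Compound–protein incubation for 5 h at 4 °C; detection: time-resolved FRET; read-out: percent inhibition; controls: biotin wells as high control, 0.6% DMSO wells as low control; format: 1536-well plates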
# NR2E3 ag-2 – human photoreceptor-specific nuclear receptor agonism | Q9Y5X4 | CHO-S Gal4-NCOR/VP16-NR2E3 two-hybrid, luciferase | inhibition of corepressor binding, % at 3.98 µM | 360,000 tested, 0.35% active;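 active = inhibition above the mean of all tested compounds plus 3 SD, cut at about 70% in these data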;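 note: higher means lower luciferase signal from less NR2E3 corepressor binding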
# SKN-1 inh – C. elegans SKN-1 inhibition | C. elegans VP596 Pgst-4::GFP/RFP ratio, acrylamide-induced, 24 h | AID 624304 | 360,000 tested, 0.49% active | inhibition, % at 21.8 µM;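 active = interference check ratio from 0.5 to 1.5 plus GFP to RFP signal ratio inhibition reaching or exceeding a fixed threshold, cut at about 30% in these data, passing the limit was not always enough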
# NR1D1 modulator – Rev-erb alpha (human) modulation; P20393; Rev-erbα–FITC-DNA binding, fluorescence polarization, 90 min; activity, % at 10 µM; 370,000 tested, 0.79% active; AID 1259318;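 active = activity above about 14%, limit read from the data; passing the limit was not always enough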
# MT1-MMP act inh – blocks activation of human MT1-MMP; GFP/RFP ratio change, % at 20 µM; P50281; HT1080 RFP-PRO-GFP cells, GFP/RFP ratio fluorescence, overnight; percent of plate control window, DMSO zero; 360,000 tested, 0.061% active;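 active = GFP/RFP ratio change of at least 30% with cell ATP level not reduced by more than half and red fluorescence within 50% of control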
#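 system = RFP-PRO-GFP reporter HT1080 cells | dosing = 20 µM single dose, 1% DMSO | timing = overnight cell settling, then overnight compound exposure, 37 °C, 5% CO2 | read-out basis = GFP/RFP fluorescence ratio | controls = DMSO and RFP-L50D-GFP cell wells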
# Numbers stand for hits; 0 = inactive; - = no result given.
SMILES,PG9 Ab binder,NR2E3 ag-1,NR2E3 ag-2,SKN-1 inh,NR1D1 modulator,MT1-MMP act inh
CSc1ccc(S(=O)(=O)N2CCC(C(=O)Nc3ccccc3C(F)(F)F)CC2)cc1,0,0,0,42,0,0
Cc1cccc(NC(=O)NN(C(=O)c2ccccc2Cl)C(C)(C)C)c1,-,-,-,-,0,-
COc1ccc(Cn2c(C)nc3c(c(=O)c4ccccc4n3C)c2=O)cc1,0,0,0,0,0,0
COC(=O)c1cc(-c2cccc(OC)c2)n[nH]1,0,0,0,37,0,0
Cc1ccc2oc(=O)c3cnn(CC(=O)NCCN(C)C)c3c2c1,0,0,0,0,0,0
Cc1cccc(CC(=O)NCCn2c(C)cc3ccccc32)c1,0,0,0,38,0,0
CC(=O)Nc1cccc(NC(=O)CSc2nc(C)c(C)c(C)c2C#N)c1,0,0,0,0,0,0
CC[C@H](C)C1OC(=O)[C@@H](C)[C@@H](CC)NC(=O)[C@H](C)N(C)C(=O)C(C)(C)C(=O)C(C)NC(=O)[C@H](Cc2ccc(OC)cc2)N(C)C(=O)[C@H](C(C)C)N(C)C(=O)CNC(=O)[C@H](CC(C)C)N(C)C(=O)CNC1=O (stereo not given in full),-,-,81,0,-,0
COc1ccc(C2CC=C(C(C)=O)CN2S(=O)(=O)c2ccc(C)cc2)cc1 (stereo not given),0,-,0,0,0,0
O=C(Nc1cccc(Oc2ccccc2)c1)C1Cc2c(-c3ccc4c(c3)OCO4)ccnc2O1 (stereo not given),0,-,0,36,0,0
CCC(C)(C)c1nnc(NC(=O)CCC2CCCCC2)s1,0,0,0,36,0,0
O=C(CN1C(=O)CCSc2ccccc21)Nc1cccc(Cl)c1F,-,-,-,-,0,-
CCN1C(=O)[C@H]2[C@@H](c3ccc(-c4cccc(Cl)c4)c(OC)c3)N[C@@](Cc3ccccc3)(C(=O)OC)[C@H]2C1=O,0,0,0,0,0,0
COc1ccc(C(=O)Cn2cnc3ccccc3c2=O)cc1OC,0,0,0,0,0,0
CC(C)(C)c1ccc(S(=O)(=O)NCC(=O)Nc2ccc(-c3nc4ccccc4s3)cc2)cc1,8.9,0,0,0,0,0
Clc1ccc2c(c1)c1cc(Cl)ccc1n2CN1CCOCC1,0,0,0,33,0,0
CN(C)c1ccc(/C=N/NC(=O)CN(c2ccccc2Cl)S(C)(=O)=O)cc1Br,0,0,0,36,0,0
CCN(CC)CCCNC(=O)C1CCN(c2ncnc3c2sc2cccc(F)c23)CC1,0,0,0,0,0,0
CCc1nc(Nc2ccccc2OC)c2oc3ccccc3c2n1,0,0,0,0,0,0
Cc1sc(NC(=O)C2=COCCO2)nc1-c1ccc(Cl)cc1,0,0,0,39,0,0
CN(C(=O)COC(=O)C1c2ccccc2Oc2ccccc21)C1CCS(=O)(=O)C1 (stereo not given),0,0,0,48,0,0
O=c1c2ccccc2oc2ccc(Oc3ccccc3)cc12,0,0,0,41,0,0
CC1(C)C(/C=C/C=C/C=C/C=C2\N(CCCCS(=O)(=O)O)c3ccc4ccccc4c3C2(C)C)=[N+](CCCCS(=O)(=O)[O-])c2ccc3ccccc3c21,-,27,0,0,-,0
Cc1cc(Br)cn2c(Cc3cccc(F)c3)c(-c3ccc(Cl)cc3)nc12,0,-,0,0,0,0
Clc1ccc(-c2nnc3sc(-c4ccc(Br)o4)nn23)c(Cl)c1,0,0,0,0,0,0
SMILES,PG9 Ab binder,NR2E3 ag-1,NR2E3 ag-2,SKN-1 inh,NR1D1 modulator,MT1-MMP act inh
NC(=O)C1CCCN(C(=O)NC2CCCCC2)C1 (stereo not given),0,0,0,40,0,0
Cc1ccc2oc(=O)c3cnn(CC(=O)NCCc4ccsc4)c3c2c1,22,0,0,0,0,0
CN(C(=O)C1Cc2c(-c3ccccc3Oc3ccccc3)ccnc2O1)c1ccccc1 (stereo not given),0,-,0,35,0,0
Cc1cc2nc(-c3ccccc3Br)n(/C=C(\c3ccccc3)n3c(=O)[nH]c4ccccc43)c2cc1C,0,-,0,0,0,0
COc1cc2c(cc1NC(=O)CSc1nnc(-c3cccc(Cl)c3)n1-c1ccccc1)oc1ccccc12,-,-,-,-,0,-
CN(CC(=O)Nc1cccc(F)c1)C(=O)CC1CC2CCC1C2 (stereo not given),0,0,0,36,0,0
O=C(NC1CCCCCC1)C1CCN(S(=O)(=O)c2ccccc2)CC1,0,0,0,0,0,0
Cc1cc(C)c2ccc3c(C)c(C)nc3c2[nH]1,0,0,0,53,0,0
